Measurements gathered from unrelated publications.
Each line is one published result; the experiments were not run side by side.
DRD4: D(4) dopamine receptor (DRD4, Homo sapiens, UniProt P21917)
HTR5A: 5-hydroxytryptamine receptor 5A (HTR5A, Homo sapiens, UniProt P47898)
Kir1 channel protein: Kir1 channel protein (Aedes aegypti, UniProt L0EQS9)
PIK3CD: Phosphatidylinositol 4,5-bisphosphate 3-kinase catalytic subunit delta isoform (PIK3CD, Homo sapiens, UniProt O00329)

| SMILES | target | assay | setting | endpoint | value |
| --- | --- | --- | --- | --- | --- |
| CC1=C(O)C(=O)OC1C (stereo not shown) | OR8D1 (Homo sapiens, UniProt Q8WZ84, del306-308) | cAMP, agonist, luciferase |  | EC50 | 4500 nM |
| CCn1c(-c2nc3ccc(C(=O)N4CCCC(N)C4)cc3n2C)cc2ccccc21 (stereo not shown) | Nuclear receptor subfamily 1 group I member 2 (NR1I2, Homo sapiens, UniProt O75469) | reporter gene, agonist, luciferase |  | EC50 | > 50100 nM |
| CC[C@@H]1C(=O)OC[C@@H]1Cc1cncn1C | Cytochrome P450 2E1 (CYP2E1, Homo sapiens, UniProt P05181) | enzyme activity, inhibitor | 10 min, pH 6.8 | Ki | 765000 nM |
| CCCCCCCNCCCc1ccc([N+](=O)[O-])cc1 | DRD4 | ligand displacement, radioligand |  | Ki | 240 nM |
| CC(C)=CCC/C(C)=C/CC/C(C)=C/CSc1ccccc1C(=O)O | Squalene synthase (Homo sapiens, UniProt P37268) | enzyme activity, inhibitor |  | Ki | 370 nM |
| COc1ccc(-c2nsc(NC(=O)[C@@H]3C[C@H]3C)c2C)cc1 | Metabotropic glutamate receptor 8 (GRM8, Homo sapiens, UniProt O00222) | calcium signal, agonist |  | EC50 | > 25000 nM |
| Cc1cnc(-c2ccc(-c3ccc(NC(=O)Nc4c(F)cc(F)cc4F)cc3F)c3c2C(=O)NC3)[nH]1 | Mast/stem cell growth factor receptor Kit (KIT, Homo sapiens, UniProt P10721) | binding, competition with immobilised ligand |  | Kd | 0.8 nM |
| COc1ccc2c(c1)C(=O)N(CCN1CCN(c3ccccc3OC)CC1)C2 | DRD4 | ligand displacement, radioligand |  | Ki | 191 nM |
| COc1ccc(F)cc1C(=O)NCc1ccc(-c2nn([C@@H](C)C(F)(F)F)c(N)c2C(N)=O)cc1 | Tyrosine-protein kinase BTK (BTK, Homo sapiens, UniProt Q06187, C481S) | phosphorylation in cells, inhibitor |  | IC50 | 8.1 nM |
| Cc1ncsc1-c1ccc(CNC(=O)[C@@H]2C[C@@H](O)CN2C(=O)[C@@H](NC(=O)CCCCCCCCCC(=O)N2CCN(CC[C@H](NC(=O)C3(N)CCN(c4ncnc5[nH]ccc45)CC3)c3ccc(Cl)cc3)CC2)C(C)(C)C)cc1 | RAC-beta serine/threonine-protein kinase (AKT2, Homo sapiens, UniProt P31751) | binding, competition with immobilised ligand |  | Kd | 360 nM |
| CNc1nc2cc(OCCCCN3CCC(c4cccc(Cl)c4Cl)CC3)ccc2s1 | HTR5A | ligand displacement, radioligand |  | Ki | 810 nM |
| CC(=O)CC(=O)SCCNC(=O)CCNC(=O)[C@H](O)C(C)(C)COP(=O)(O)OP(=O)(O)OC[C@H]1O[C@@H](n2cnc3c(N)ncnc32)[C@H](O)[C@@H]1OP(=O)(O)O | IVD (Homo sapiens, UniProt P26440) | binding, absorbance |  | Kd | ~18000 nM |
| CS(=O)(=O)C1(CNCc2ccc(Cl)c3cccnc23)CC1 | HTR5A | ligand displacement, radioligand |  | Ki | 126 nM |
| CCS(=O)(=O)N1CCN(c2ccc([N+](=O)[O-])c(NCc3cccnc3)c2)CC1 | Kir1 channel protein | ion flux, inhibitor |  | IC50 | 21000 nM |
| CCCCCCSC[C@H]1CN(Cc2c[nH]c3c(N)ncnc23)C[C@@H]1O | Aminodeoxyfutalosine nucleosidase (Helicobacter pylori, UniProt Q9ZMY2) | enzyme activity, inhibitor, absorbance | pH 7.4 | Ki | 0.085 nM |
| COc1ccc(CCC2=NCCN2CCc2ccccc2)cc1 | DRD4 | ligand displacement, radioligand |  | Ki | 501 nM |
| CCC(=O)N1CCC(C(=O)NCC(=O)N2CCN(c3nc(-c4cnc(N)nc4C(F)F)nc(N4CCOCC4)n3)CC2)CC1 | PIK3CD | binding, competition with immobilised ligand |  | Kd | 1.6 nM |
| O=[N+]([O-])c1ccc(N2CCN(S(=O)(=O)c3ccc(Cl)cc3)CC2)cc1NCc1ccco1 | Kir1 channel protein | ion current, inhibitor, patch clamp |  | IC50 | 34.2 nM |
| CN1CCN(c2ccc(Nc3ncc4cc(C#N)c(=O)n(C5CCCC5)c4n3)cc2)CC1 | Ribosomal protein S6 kinase alpha-5 (RPS6KA5, Homo sapiens, UniProt O75582) | enzyme activity, inhibitor |  | IC50 | 9210 nM |
| C=CC(=O)Nc1cc(Nc2nccc(Nc3cc(Cl)c(F)cc3C(C)(C)O)n2)c(OC)cc1N1CC[C@@H](N(C)C)C1 | Receptor tyrosine-protein kinase erbB-4 (ERBB4, Homo sapiens, UniProt Q15303) | enzyme activity, inhibitor | with preincubation | IC50 | 704 nM |
| COc1ccccc1N1CCN(CCCCN2CCc3ccccc3C2=O)CC1 | DRD4 | ligand displacement, radioligand |  | Ki | 6 nM |
| N#Cc1ccc(N2CCN(S(=O)(=O)c3ccc(F)cc3)CC2)cc1NCc1ccncc1 | Kir1 channel protein | ion flux, inhibitor |  | IC50 | 361 nM |
| C=CC(=O)N1CCC(C(=O)NCC(=O)N2CCN(c3nc(-c4cnc(N)nc4C(F)F)nc(N4CCOCC4)n3)CC2)CC1 | PIK3CD | binding, competition with immobilised ligand |  | Kd | 0.71 nM |
| O=[N+]([O-])c1ccc(N2CCN(S(=O)(=O)c3ccc(F)cc3)CC2)cc1NCc1cccnc1 | Kir1 channel protein | ion current, inhibitor, patch clamp |  | IC50 | 57 nM |
| Clc1ccc(CNC[C@H]2CCn3ccnc3C2)c2ncccc12 | HTR5A | ligand displacement, radioligand |  | Ki | 3240 nM |
